Calls of active or inactive are those of the source. The rule behind the calls is not given here.
Tests used:
[1] = molecular target: Acetylcholinesterase (Electrophorus electricus, UniProt O42275); experiment: Inhibition of electrophorus electricus AChE
[2] = molecular target: T1, Cholinesterase (Equus caballus, UniProt P81908); experiment: Inhibition of equine serum BuChE after 15 mins
[3] = molecular target: T1, Cholinesterase; experiment: Inhibition of equine serum BuChE
[4] = molecular target: T1, Cholinesterase; experiment: Reversible competitive inhibition of equine BuChE by Lineweaver-burk plot analysis
[5] = Toxicity against Artemia salina larvae assessed as larval mortality at 1000 ug/mL after 24 hrs relative to control; assay type: organism-based; conditions: in vivo, at 1000 µg/mL
[6] = Acute oral toxicity in Swiss mouse by OECD up and down test guideline method; conditions: in vivo
[7] = molecular target: Cholinesterase (Mus musculus, UniProt Q03311); experiment: Inhibition of BuChE in Swiss mouse liver homogenate by Ellman's assay; assay type: tissue-based
Method in brief: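 Swiss mouse livers from 8-week-old males were washed in ice-cold 0.2 M potassium phosphate, pH 7.6, then homogenized 1:10 w/v in 0.1 M phosphate, pH 7.6. Homogenates were spun at 1000 g, 4 °C, 15 min. Compounds were made up in 0.2 M phosphate, pH 7.6. Activity was read by modified Ellman's method, with protein by Lowry. IC50 came from dose-response, triplicate means ± SD.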

[8] = system: Mus musculus; experiment: In vivo inhibition of BuChE in Swiss mouse liver at 3 to 6 mg/kg, iv by Ellman's assay; assay type: functional, organism-based
[9] = molecular target: T2, Acetylcholinesterase (Mus musculus, UniProt P21836); experiment: Inhibition of AChE in Swiss mouse liver homogenate using acetylthiocholine iodide as substrate by Ellman's assay
T2 sequence (P21836 whole entry): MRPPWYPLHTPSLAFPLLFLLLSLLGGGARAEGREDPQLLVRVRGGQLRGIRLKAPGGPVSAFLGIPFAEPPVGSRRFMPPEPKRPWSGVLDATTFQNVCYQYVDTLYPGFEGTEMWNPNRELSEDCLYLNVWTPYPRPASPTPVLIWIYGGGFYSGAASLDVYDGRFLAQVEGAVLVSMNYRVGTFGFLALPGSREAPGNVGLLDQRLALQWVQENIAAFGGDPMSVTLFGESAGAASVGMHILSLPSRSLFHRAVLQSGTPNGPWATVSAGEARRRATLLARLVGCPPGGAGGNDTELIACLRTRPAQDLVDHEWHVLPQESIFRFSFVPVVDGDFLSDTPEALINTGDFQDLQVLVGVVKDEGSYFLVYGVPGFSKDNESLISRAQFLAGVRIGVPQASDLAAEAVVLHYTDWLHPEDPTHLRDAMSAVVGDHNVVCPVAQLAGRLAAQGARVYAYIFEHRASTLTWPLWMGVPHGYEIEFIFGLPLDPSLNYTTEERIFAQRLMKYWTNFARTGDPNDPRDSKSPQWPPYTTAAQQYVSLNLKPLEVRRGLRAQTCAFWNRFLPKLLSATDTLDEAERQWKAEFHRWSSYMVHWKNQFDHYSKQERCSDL

[10] = molecular target: Cholinesterase (Equus caballus) (UniProt P81908); experiment: Competitive inhibition of equine BuChE by Cornish-Bowden analysis
[11] = Acute toxicity in iv dosed Swiss mouse; conditions: in vivo
[12] = system: Artemia salina; experiment: Toxicity against Artemia salina larvae assessed as larval mortality after 24 hrs; assay type: organism-based; conditions: in vivo
Method in brief: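 A. salina nauplii were run per the Artoxkit M protocol: samples in saline were diluted 1:10 into saline medium, 10 larvae per well. Plates were held 24 h at 25 °C, and dead nauplii were counted by stereomicroscope. There were nine repeats per concentration, and LC50 came from dose-response. Negative controls were saline with and without 5% DMSO; potassium dichromate positive control ran 3.125–150 μg mL-1.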

[13] = system: Artemia salina; experiment: Toxicity against Artemia salina larvae assessed as larval mortality at 100 ug/mL after 24 hrs relative to control; assay type: organism-based; conditions: in vivo

T1 sequence (P81908 whole entry): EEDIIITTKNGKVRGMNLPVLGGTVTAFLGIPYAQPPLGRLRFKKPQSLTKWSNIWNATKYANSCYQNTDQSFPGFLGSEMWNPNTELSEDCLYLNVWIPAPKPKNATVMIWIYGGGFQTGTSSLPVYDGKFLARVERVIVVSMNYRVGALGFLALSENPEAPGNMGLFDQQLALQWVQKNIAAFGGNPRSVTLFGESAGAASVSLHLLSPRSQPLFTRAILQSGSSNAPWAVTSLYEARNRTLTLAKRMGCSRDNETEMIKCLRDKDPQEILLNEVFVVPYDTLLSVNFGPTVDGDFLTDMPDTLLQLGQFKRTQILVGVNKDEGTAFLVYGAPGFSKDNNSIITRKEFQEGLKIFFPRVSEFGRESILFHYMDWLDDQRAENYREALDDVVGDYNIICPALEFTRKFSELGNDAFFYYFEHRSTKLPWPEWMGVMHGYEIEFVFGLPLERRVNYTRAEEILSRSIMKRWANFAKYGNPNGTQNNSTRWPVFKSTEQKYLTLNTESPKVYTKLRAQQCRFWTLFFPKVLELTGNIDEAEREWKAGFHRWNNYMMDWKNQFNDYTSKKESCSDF
Acetylcholinesterase (Electrophorus electricus, UniProt O42275), sequence (O42275 whole entry): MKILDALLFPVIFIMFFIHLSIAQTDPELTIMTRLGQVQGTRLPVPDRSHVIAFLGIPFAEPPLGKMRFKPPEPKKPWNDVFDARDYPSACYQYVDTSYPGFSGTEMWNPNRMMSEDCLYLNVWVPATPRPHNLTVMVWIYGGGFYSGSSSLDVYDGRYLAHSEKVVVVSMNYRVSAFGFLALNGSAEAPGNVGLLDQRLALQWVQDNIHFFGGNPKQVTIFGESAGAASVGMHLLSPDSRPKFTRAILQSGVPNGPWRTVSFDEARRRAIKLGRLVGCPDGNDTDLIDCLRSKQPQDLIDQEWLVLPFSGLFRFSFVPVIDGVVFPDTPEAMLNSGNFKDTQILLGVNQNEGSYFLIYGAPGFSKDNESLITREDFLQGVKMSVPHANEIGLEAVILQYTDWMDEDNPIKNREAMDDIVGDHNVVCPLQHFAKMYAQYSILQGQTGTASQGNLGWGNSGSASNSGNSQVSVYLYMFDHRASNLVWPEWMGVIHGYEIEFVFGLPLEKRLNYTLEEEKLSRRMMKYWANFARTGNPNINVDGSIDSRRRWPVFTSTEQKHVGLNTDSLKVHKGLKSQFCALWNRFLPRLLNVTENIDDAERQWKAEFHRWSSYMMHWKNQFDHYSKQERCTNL
Cholinesterase (Equus caballus), sequence (P81908 whole entry): as the sequence (P81908 whole entry) above
Cholinesterase (Mus musculus, UniProt Q03311), sequence (Q03311 whole entry): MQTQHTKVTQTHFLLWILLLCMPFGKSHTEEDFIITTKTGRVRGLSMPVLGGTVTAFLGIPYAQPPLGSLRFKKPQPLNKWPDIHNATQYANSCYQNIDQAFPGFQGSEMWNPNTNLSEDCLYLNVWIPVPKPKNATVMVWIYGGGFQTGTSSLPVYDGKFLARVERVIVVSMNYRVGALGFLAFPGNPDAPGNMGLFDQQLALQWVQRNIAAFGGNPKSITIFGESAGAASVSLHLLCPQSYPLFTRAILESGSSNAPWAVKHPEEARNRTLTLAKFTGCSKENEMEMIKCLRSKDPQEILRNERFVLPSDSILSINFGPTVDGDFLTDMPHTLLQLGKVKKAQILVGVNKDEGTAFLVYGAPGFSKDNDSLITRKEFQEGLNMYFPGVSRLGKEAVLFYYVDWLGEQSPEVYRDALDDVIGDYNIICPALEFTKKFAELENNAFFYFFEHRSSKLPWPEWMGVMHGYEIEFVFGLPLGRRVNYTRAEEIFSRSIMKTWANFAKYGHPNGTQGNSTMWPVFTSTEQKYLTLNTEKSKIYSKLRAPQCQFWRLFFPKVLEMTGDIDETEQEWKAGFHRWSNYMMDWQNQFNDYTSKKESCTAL

O=C1N(CC2CCN(Cc3ccccc3)CC2)c2ccccc2C1(O)c1ccccc1 (racemic)
IC50 [1]: 193 µM
IC50 [2]: 6.61 µM

Cl.O=C1N(CC2CCNCC2)c2ccccc2C1(O)c1ccccc1 (racemic)
IC50 [1]: 500 µM
IC50 [3]: 18.3 µM
Ki [4]: 41 µM
mortality at 24 h, 1000 ug/mL [5]: 5%
LD50 [6]: 100 mg/kg
IC50 [7]: 435 µM
inhibition [8]: Active
IC50 [9]: 565 µM
inhibition [10]: Active

O=C1N(Cc2ccccc2)c2ccccc2C1(O)c1ccccc1 (racemic)
IC50 [1]: 237 µM
IC50 [3]: 7.41 µM

COc1cc2c(cc1OC)C(=O)C(CC1CCN(Cc3ccccc3)CC1)C2 (stereo not drawn) [DONEPEZIL]
mortality at 24 h, 1000 ug/mL [5]: 26%
LD50 [11]: 3.7 mg/kg
inhibition [8]: Active

POTASSIUM DICHROMATE
LC50 [12]: 15.04 µg/mL
Activity [13]: 100%

Source: ChEMBL document CHEMBL4308913, “In silico, NMR and pharmacological evaluation of an hydroxyoxindole cholinesterase inhibitor” (Bioorg Med Chem, 2019)
